High-throughput results (PubChem)
A selection: hits, their analogues and other compounds. The true share with any hit is near 9.6%.
HCT116 bCat-KO = beta-catenin-lacking colon tumor cell growth suppression. HCT116 beta-catenin knockout viability, CellTiter-Glo, 60 h; active compounds read low. viability, % at 10 µM. 140,000 tested, 1.5% active;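 active means viability at or under a set limit, the compound median less 4 SD, cut at about 6% in these data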;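 further: 0% = Hyamine 1622 control at 20 µM and 100% = untreated cell control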
PTEN del growth = growth suppressors of cells with PTEN tumor suppressor deletion; AID 827; 140,000 tested, 1.2% active; viability, % at 10 µM; HCT116 PTEN-null viability, CellTiter-Glo, 60 h; active compounds read low;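 active means viability at or below a set limit, 4 SD under the median of all tested compounds, cut at about 3.7% in these data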;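 further: PTEN knockout HCT116 line with beta catenin targeted HCT116 as companion control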
L major viab = inhibitors of Leishmania major promastigote growth; 200,000 tested, 9% active; AID 1063; inhibition, % at 10 µM; Leishmania major promastigotes, resazurin fluorescence viability; in the data active means inhibition above about 50%;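 further: promastigotes grown with compound for 44 hours at 28 °C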
PMI activator = increases human mannose-6-phosphate isomerase activity; P34949; purified human PMI, coupled resazurin fluorescence, 20 min; active compounds read high; 1 = vehicle control, 0 substrate-free wells; activation factor at 20 µM; 190,000 tested, 0.005% active;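 active means activation factor of 2 or more at 20 µM, relative to plate controls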
Target sequence (P34949 whole entry, looked up): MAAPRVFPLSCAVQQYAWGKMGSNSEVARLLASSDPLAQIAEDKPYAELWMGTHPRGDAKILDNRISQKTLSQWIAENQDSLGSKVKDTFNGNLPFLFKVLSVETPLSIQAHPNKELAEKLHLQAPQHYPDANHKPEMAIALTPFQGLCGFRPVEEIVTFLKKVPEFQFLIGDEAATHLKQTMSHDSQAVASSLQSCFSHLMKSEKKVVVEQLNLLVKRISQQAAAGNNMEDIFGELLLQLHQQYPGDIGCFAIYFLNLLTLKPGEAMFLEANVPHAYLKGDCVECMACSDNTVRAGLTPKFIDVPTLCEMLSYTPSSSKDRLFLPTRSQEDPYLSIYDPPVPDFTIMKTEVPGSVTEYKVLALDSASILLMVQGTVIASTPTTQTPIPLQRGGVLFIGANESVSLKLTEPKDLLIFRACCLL
PMI act satM6P = PMI (human) activation, high substrate | P34949 | coupled PMI enzyme assay, resazurin fluorescence, 20 min; active compounds read high; 1 = untreated enzyme, 0 = substrate-free blank | activation factor at 20 µM | 190,000 tested, 0.34% active;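 active means activation factor of 2 or more at 20 µM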
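Test system: Human PMI in coupled enzyme assay | Input: 15 ng/mL PMI | Medium: HEPES-buffered pH 7.4 with magnesium and detergent | Compound: One concentration, 20 µM, in 1% DMSO | Incubation: Enzyme reaction with compound 20 min at room temperature | Detection: Diaphorase-driven resazurin-to-resorufin fluorescence, excitation 544, emission 590 nm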
Starred values were filed as active, the others as inactive; · = no result shown.

SMILES	HCT116 bCat-KO	PTEN del growth	L major viab	PMI activator	PMI act satM6P
CCCN(CCC)S(=O)(=O)c1ccc(C(=O)Nc2nnc(-c3cc(OC)cc(OC)c3)o2)cc1	15.0	10.5	100.1*	1.2	1.2
CC(C)(C)C1CCc2sc(C(=O)NNC(=O)CCl)cc2C1 (stereo unspecified)	·	·	38.8	1	0.9
Cc1nc(N)sc1N=Nc1ccc(Br)cc1	60.4	61.1	5.4	1	1.1
Cc1[nH]nc2c1C1(CCC3(CC1)OCCO3)C(C#N)=C(N)O2	100.4	109.8	-4.5	1	1
O=C(CN1C(=O)c2ccccc2S1(=O)=O)c1ccccc1	95.2	97.4	-3.3	1	1.1
COc1ccc(-c2cc(=O)n(CCC#N)[nH]2)cc1	85.2	95.6	96.0*	1	0.9
O=C(NN=C(Cc1ccccc1)Cc1ccccc1)c1ccccc1O	·	·	61.1*	1.2	1.2
CCC(C)NCCOCCOc1ccc(C)cc1Br (stereo unspecified)	58.1	58.7	89.8*	0.9	1
CCOc1ccc(NC(=O)c2ccc(NC(=O)c3cn4c5c(c(N6CCN(C)CC6)c(F)cc5c3=O)OCC4C)cc2)cc1 (stereo unspecified)	2.3*	2.2*	92.9*	0.9	1
CCOc1cc(/C=C2\CCC/C(=C\c3cc(Cl)c(O)c(OCC)c3)C2=O)cc(Cl)c1O	2.0*	1.7*	93.0*	0.9	0.7
COc1ccc(CCNC(=O)c2ccncc2)cc1OC	90.6	98.2	-2.2	1	0.9
Cc1ccccc1C(=O)Nc1ccc(-c2nc3ccc(C(=O)c4ccccc4)cc3[nH]2)cc1	34.0	34.8	97.7*	1	1
COc1ccccc1NS(=O)(=O)c1cc(NC(=O)C(C)C)ccc1N1CCCCC1	·	·	30.3	0.6	0.8
O=C(NC(=S)Nc1ccc(N2CCCC2)cc1)c1ccccc1[N+](=O)[O-]	98.0	92.7	54.1*	1	1
COc1cccc(CNn2cnnc2)c1OCc1ccc(F)cc1	93.1	88.6	1.0	0.8	0.9
CCOC(=O)c1ccc(NC(=O)COC(=O)Cc2csc(-c3ccccc3)n2)cc1	87.4	92.8	-2.3	0.8	0.9
CCN(CCn1cccn1)Cc1c(C(=O)N2C[C@@H](C)O[C@@H](C)C2)nc2ccc(Cl)cn12	·	·	-7.8	1	0.9
CCc1ccc(C(=O)Cn2ncc(Cl)c(Cl)c2=O)cc1	4.8*	3.0*	28.2	0.9	0.9
O=C(O)CCCC(=O)NS(=O)(=O)c1ccc(Cl)cc1	100.1	100.8	-7.9	1.1	1.1
Cc1ccc2nc(-c3ccc(SCC(=O)Nc4nnc(C)s4)nc3)[nH]c2c1	71.2	30.6	0.8	1	1.1
O=C(c1cc(-c2ccccc2)nc2ccccc12)N1CCc2ccccc2C1	78.1	75.1	57.7*	0.8	0.9
CCOC(=O)c1oc2ccccc2c1NC(=O)c1ccc2c(c1)OCO2	96.5	90.6	-6.2	1	1
C/C(=N\NC(=S)Nc1cc(S(=O)(=O)N2CCOCC2)ccc1Cl)c1ccccc1F	59.4	59.7	71.5*	0.9	0.9
O=c1[nH]c(Cc2ccccn2)nc2scc(-c3ccccc3Cl)c12	·	·	9.4	1.8	2.1*
CCCCOc1ccc(Br)cc1/C(C)=N/NC1=NCCN1	2.4*	2.9*	100.5*	1.1	1
SMILES	HCT116 bCat-KO	PTEN del growth	L major viab	PMI activator	PMI act satM6P
Cc1ccc(S(=O)(=O)N(C)c2ccc(OCC(=O)Nc3nc4ccccc4s3)cc2)cc1	27.1	30.5	98.2*	0.8	1
CCOc1cc(CNc2ccccc2)cc(Br)c1OCc1ccc(F)cc1	82.0	67.8	48.8	1	1
c1ccc(-n2c(-c3cccs3)nc3nc4ccccc4nc32)cc1	62.5	60.9	-1.0	0.9	1
O=C(Cn1nc(Cc2cccnc2)c2ccccc2c1=O)N1CCN(C(=O)c2ccco2)CC1	95.9	96.4	73.3*	1.2	1.1
CCC(=O)NC(c1cccs1)c1cc([N+](=O)[O-])c2cccnc2c1O (stereo unspecified)	3.0*	5.5	7.7	1	0.6
CN(C)S(=O)(=O)c1cccc(N=C2NN=C(c3ccccc3)CS2)c1	5.2*	3.8*	-6.4	0.7	0.8
CCN(CCNC(=O)C1CCN(Cc2nc(-c3cccc(Cl)c3)oc2C)CC1)c1ccccc1	1.3*	1.5*	32.7	0.9	0.9
O=C(CCC1CCCCC1)Nc1c[nH]c(=O)[nH]c1=O	70.1	93.4	0.8	1	1
CN1CCCN(C(=O)c2ccc(Cl)c(S(=O)(=O)N(C)c3ccccc3)c2)CC1	93.7	101.3	72.4*	1.1	1.1
COc1ccc(NC(=O)c2oc3ccccc3c2NC(=O)c2ccc3c(c2)OCO3)cc1	83.5	83.5	99.9*	0.8	0.8
COc1ccc(NS(=O)(=O)c2cccc(NC(=O)c3cnccn3)c2)cc1Br	·	·	100.0*	1	1
O=C(NC1CCCCC1)c1ccc(S(=O)(=O)c2ccccc2Cl)c([N+](=O)[O-])c1	86.5	85.0	2.7	0.9	0.9
Cc1c(C(=O)Nc2ccncc2)sc2nc(-c3ccccc3)cn12	89.3	80.6	76.2*	0.8	0.8
COc1cc(C(=O)Nc2nc(-c3ccc(C)cc3)cs2)ccc1OCC(=O)N1CCOCC1	86.7	80.6	94.8*	1	0.9
CSCc1nc2scc(-c3ccccc3)c2c(=O)[nH]1	·	·	18.1	1.3	1.2
NC(N)=Nc1nc(-c2ccccc2)c2cc(F)ccc2n1	·	·	100.0*	1	1
CN(C)C=NC(=O)c1ccc(N2CCN(c3ncc(C(F)(F)F)cc3Cl)CC2)cc1	45.0	31.7	-7.9	0.8	0.9
O=C1NC(=Nc2ccccc2)c2ccc([N+](=O)[O-])cc21	84.3	89.9	66.8*	0.7	1.1
COc1ccc(-c2cc(C#N)nc(N3CCNCC3)n2)cc1	0.6*	0.4*	100.5*	1.1	1.1
CCOC1=NN(c2ccc(Cl)cc2)C(=O)/C1=C\N(C)C	·	·	-0.7	1	1.1
COc1ccc(NC(=O)CSc2nnc(-c3cccs3)n2-c2ccccc2)cc1	52.5	50.5	-6.2	1	1
Cc1ccc(Cn2c(=N)n(CC(=O)c3ccccc3)c3ccccc32)cc1	·	·	100.3*	1.1	1.1
Cn1cc(C(=O)N/N=C/C2=C(N3CCOCC3)C(=C\c3ccccc3)/CC2)ccc1=O	65.0	61.4	-4.1	1	1
CC1=C(/C=C/C(C)=N\NC(=O)c2ccncc2)C(C)(C)CCC1	·	·	81.4*	1	0.9
COC(=O)c1[nH]c2ccc(C)cc2c1NC(=O)C(C)N1CCN(C2CCCCC2)CC1 (stereo unspecified)	96.5	109.1	36.6	0.9	0.9
COc1ccc(NC(=O)c2ccc(NC(=O)C(C)C)cc2)c([N+](=O)[O-])c1	98.3	91.8	27.8	1	1
C#CC(C)(C)NC(=O)c1sccc1Oc1ccc(F)cc1[N+](=O)[O-]	·	·	-0.2	1.2	1.2
Cn1nc(CC(=O)N2CCN(c3ccccc3)CC2)c2ccccc2c1=O	94.2	90.3	0.6	0.9	1
C#CCOCCOCCOCCNc1nc(N2CCOCC2)nc(N2CCN(C(=O)Cn3cc(CC(C)O)nn3)CC2)n1 (stereo unspecified)	96.1	96.0	-4.5	1.2	1.2
O=C(Nc1cccc(NC(=O)c2ccco2)c1)c1ccc2c(c1)OCO2	90.4	88.4	81.0*	0.9	0.9
